Source: ChEMBL document CHEMBL4177655, “Synthesis and biological evaluation of Santacruzamate-A based analogues” (Bioorg Med Chem, 2017)
Calls of active or inactive are those of the source. No cut-off for these calls is given here.

Experiments:
[1] = tested on: HCT-116; assay: Antiproliferative activity against human HCT116 cells after 24 hrs by MTT assay; assay type: functional, cell-based; conditions: HCT-116, 24 h
[2] = tested on: HCT-116; assay: Antiproliferative activity against human HCT116 cells after 48 hrs by MTT assay; assay type: functional, cell-based; conditions: HCT-116, 48 h
[3] = tested on: HCT-116; assay: Antiproliferative activity against human HCT116 cells after 72 hrs by MTT assay; assay type: functional, cell-based; conditions: HCT-116, 72 h
[4] = biological target: T1, Histone deacetylase (Homo sapiens) (UniProt Q13547+O15379+Q9UBN7+Q92769+Q9UQL6+Q8WUI4+Q9BY41+Q96DB2+P56524+Q9UKV0+Q969S8); assay: Inhibition of HDAC in human HCT116 cells assessed as reduction in acetyl-histone-H3 levels at 10 uM after 24 hrs by Western blot analysis relative to control; assay type: cell-based
How it was run: (§1)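 HCT116 cells were treated 24 h at 10 µM, with DMSO vehicle as control. Total lysates (protein by Bradford against a BSA standard, ~30 µg loaded) were run on 15% SDS-PAGE under reducing conditions and transferred to nitrocellulose. Membranes were blocked in 5% milk, then probed with anti-acetyl-histone H3 or H4, with GAPDH as loading control. Detection by HRP secondary and ECL. Three experiments.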

[5] = biological target: T2, Histone deacetylase 3/Nuclear receptor corepressor 2 (HDAC3/NCoR2) (Homo sapiens) (UniProt O15379+Q9Y618); assay: Inhibition of human full length C-terminal His-tagged HDAC3/N-terminal GST-tagged human NCOR2 (395 to 489 residues) co-expressed in baculovirus infected Sf9 insect cells measured every 5 mins by fluorescence assay
[6] = biological target: T1, Histone deacetylase (Homo sapiens); assay: Inhibition of HDAC in human HCT116 cells assessed as reduction in acetyl-histone-H4 levels at 10 uM after 24 hrs by Western blot analysis relative to control; assay type: cell-based; how it was run: as §1
[7] = biological target: T2, Histone deacetylase 3/Nuclear receptor corepressor 2 (HDAC3/NCoR2) (Homo sapiens); assay: Inhibition of human full length C-terminal His-tagged HDAC3/N-terminal GST-tagged human NCOR2 (395 to 489 residues) co-expressed in baculovirus infected Sf9 insect cells preincubated for 16 hrs measured every 5 mins by fluorescence assay
[8] = biological target: T3, Protein deacetylase HDAC6 (Homo sapiens) (UniProt Q9UBN7); assay: Inhibition of full-length recombinant HDAC6 (unknown origin) expressed in baculovirus infected Sf9 insect cells measured every 5 mins by fluorescence assay
T3 sequence (whole entry): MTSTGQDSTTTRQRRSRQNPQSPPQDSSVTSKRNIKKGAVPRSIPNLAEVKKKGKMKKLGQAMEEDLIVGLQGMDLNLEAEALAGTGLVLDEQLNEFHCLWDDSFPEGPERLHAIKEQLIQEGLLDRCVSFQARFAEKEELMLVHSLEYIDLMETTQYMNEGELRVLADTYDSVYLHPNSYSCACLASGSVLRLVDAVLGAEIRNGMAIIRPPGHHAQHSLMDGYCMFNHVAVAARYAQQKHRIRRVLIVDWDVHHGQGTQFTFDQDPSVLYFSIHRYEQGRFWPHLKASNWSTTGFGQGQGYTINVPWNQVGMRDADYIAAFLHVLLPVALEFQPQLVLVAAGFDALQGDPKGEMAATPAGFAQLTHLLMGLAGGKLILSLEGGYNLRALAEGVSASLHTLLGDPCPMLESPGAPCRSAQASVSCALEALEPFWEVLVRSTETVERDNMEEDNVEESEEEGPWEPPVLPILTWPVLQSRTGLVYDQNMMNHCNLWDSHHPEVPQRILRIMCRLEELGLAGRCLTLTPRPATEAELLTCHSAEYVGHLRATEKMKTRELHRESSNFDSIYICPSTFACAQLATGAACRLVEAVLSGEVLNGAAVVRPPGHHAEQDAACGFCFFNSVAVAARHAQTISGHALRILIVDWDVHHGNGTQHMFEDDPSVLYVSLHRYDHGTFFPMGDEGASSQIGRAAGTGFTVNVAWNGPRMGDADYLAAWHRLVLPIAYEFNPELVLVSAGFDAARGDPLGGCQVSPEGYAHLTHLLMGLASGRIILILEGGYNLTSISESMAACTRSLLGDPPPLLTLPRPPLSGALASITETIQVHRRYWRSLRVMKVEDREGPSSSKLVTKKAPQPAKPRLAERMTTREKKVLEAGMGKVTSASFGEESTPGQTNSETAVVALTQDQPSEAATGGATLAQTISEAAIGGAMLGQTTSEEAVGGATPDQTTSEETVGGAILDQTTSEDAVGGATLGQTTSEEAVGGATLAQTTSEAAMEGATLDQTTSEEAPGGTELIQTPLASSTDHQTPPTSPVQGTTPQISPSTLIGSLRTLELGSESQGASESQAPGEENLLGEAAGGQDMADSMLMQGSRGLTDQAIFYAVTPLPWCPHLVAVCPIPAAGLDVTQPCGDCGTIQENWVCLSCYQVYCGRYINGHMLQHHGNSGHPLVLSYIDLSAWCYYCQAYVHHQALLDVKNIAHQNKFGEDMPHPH

[9] = biological target: Histone deacetylase 2 (Homo sapiens) (UniProt Q92769); assay: Inhibition of full-length human recombinant HDAC2 expressed in baculovirus infected Sf9 insect cells preincubated for 16 hrs measured every 5 mins by fluorescence assay
[10] = biological target: Histone deacetylase 1 (Homo sapiens) (UniProt Q13547); assay: Inhibition of full-length recombinant HDAC1 (unknown origin) expressed in baculovirus infected Sf9 insect cells preincubated for 16 hrs measured every 5 mins by fluorescence assay
[11] = biological target: Histone deacetylase 1 (Homo sapiens) (UniProt Q13547); assay: Inhibition of full-length recombinant HDAC1 (unknown origin) expressed in baculovirus infected Sf9 insect cells measured every 5 mins by fluorescence assay
[12] = biological target: T4, Histone deacetylase 8 (Homo sapiens) (UniProt Q9BY41); assay: Inhibition of human full-length recombinant C-termianl His-tagged HDAC8 expressed in baculovirus infected Sf9 insect cells measured every 5 mins by fluorescence assay
T4 sequence (whole entry): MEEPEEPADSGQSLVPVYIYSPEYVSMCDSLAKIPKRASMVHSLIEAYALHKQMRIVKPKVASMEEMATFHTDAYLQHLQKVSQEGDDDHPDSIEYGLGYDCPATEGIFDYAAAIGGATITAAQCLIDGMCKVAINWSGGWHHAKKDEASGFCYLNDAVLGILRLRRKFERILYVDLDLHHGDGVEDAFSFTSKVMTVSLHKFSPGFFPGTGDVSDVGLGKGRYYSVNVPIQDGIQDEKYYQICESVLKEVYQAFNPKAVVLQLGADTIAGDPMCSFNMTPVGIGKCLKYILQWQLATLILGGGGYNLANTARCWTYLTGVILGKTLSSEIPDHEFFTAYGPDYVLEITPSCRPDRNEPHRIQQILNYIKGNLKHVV

Histone deacetylase 1 (Homo sapiens), sequence (Q13547 whole entry): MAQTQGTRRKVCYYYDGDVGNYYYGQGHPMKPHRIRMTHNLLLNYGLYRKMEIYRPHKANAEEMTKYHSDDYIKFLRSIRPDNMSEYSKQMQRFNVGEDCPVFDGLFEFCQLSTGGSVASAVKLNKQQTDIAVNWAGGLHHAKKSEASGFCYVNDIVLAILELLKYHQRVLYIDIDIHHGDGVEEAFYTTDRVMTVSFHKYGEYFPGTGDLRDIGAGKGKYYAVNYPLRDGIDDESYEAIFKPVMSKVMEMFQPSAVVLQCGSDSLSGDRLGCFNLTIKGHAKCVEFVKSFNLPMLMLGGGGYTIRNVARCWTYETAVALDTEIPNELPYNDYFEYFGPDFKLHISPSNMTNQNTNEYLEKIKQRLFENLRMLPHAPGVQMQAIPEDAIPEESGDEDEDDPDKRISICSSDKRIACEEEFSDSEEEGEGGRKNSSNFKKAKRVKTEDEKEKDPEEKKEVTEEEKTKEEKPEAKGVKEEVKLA
Histone deacetylase 2 (Homo sapiens), sequence (Q92769 whole entry): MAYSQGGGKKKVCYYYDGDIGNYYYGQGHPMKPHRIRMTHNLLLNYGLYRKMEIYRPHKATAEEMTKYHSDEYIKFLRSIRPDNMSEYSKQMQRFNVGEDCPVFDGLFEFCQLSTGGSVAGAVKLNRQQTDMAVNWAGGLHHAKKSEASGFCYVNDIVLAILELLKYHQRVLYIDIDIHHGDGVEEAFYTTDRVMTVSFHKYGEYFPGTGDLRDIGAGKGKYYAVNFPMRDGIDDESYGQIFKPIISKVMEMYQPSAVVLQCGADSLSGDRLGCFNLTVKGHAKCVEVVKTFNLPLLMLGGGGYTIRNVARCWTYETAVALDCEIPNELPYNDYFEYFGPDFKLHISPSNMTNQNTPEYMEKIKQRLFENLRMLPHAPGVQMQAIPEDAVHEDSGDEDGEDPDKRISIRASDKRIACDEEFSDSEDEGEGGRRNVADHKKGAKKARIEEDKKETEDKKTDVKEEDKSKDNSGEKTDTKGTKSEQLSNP

Compound | IC50 [1] [µM] | IC50 [2] [µM] | IC50 [3] [µM] | also measured
CCOC(=O)NCCCC(=O)NCCc1cccc(O)c1 | > 50 | 0.476 | 1 to 5 | inhibition [4]: inactive; inhibition [5]: inactive; inhibition [6]: inactive; inhibition [7]: inactive; inhibition [8]: inactive; inhibition [9]: inactive; inhibition [10]: inactive; inhibition [11]: inactive; inhibition [12]: inactive
CCOC(=O)NCCCC(=O)NCc1ccccc1 | > 50 |  | 0.615 | 
O=C(CCCNC(=O)C(=O)O)NCCc1ccccc1 | > 50 | > 50 |  | 
O=C(CCCNC(=O)C(=O)O)NCCCc1ccccc1 | > 50 |  |  | 
CCOC(=O)NCCCC(=O)NCCc1ccccc1 | > 50 | > 50 | > 50 | inhibition [5]: inactive; inhibition [7]: inactive; inhibition [8]: inactive; inhibition [9]: inactive; inhibition [10]: inactive; inhibition [11]: inactive; inhibition [12]: inactive

Second part, led by results:

IC50 [1] [µM] | IC50 [2] [µM] | IC50 [3] [µM] | Compound | also measured
> 50 |  |  | O=C(CCCNC(=O)C(=O)O)NCCc1cccc(F)c1 | 
> 50 | > 50 |  | O=C(CCCNC(=O)C(=O)O)NCCc1cccc(O)c1 | 
> 50 | 0.825 | 5 to 10 | CCOC(=O)NCCCC(=O)NCCc1cccc(F)c1 | 
> 50 | > 50 | > 50 | CCOC(=O)NCCCC(=O)NCCCc1ccccc1 | 
0.814 | > 50 |  | O=C(CCCNC(=O)C(=O)O)Nc1ccccc1 | inhibition [4]: inactive; inhibition [6]: inactive
< 50 |  |  | O=C(CCCNC(=O)C(=O)O)NCCc1c[nH]c2ccccc12 | 
